Laboratory results as given in ChEMBL document CHEMBL1142233, “Treatment of diabetes and atherosclerosis by inhibiting fatty-acid-binding protein aP2” (2007).
The source made the active and inactive calls. The calls are words filed in the database; no cut-off is given here.

Columns and labels:
Adipocyte = assay: Decrease in fatty acid uptake in FABP-deficient mouse adipocytes reconstituted with exogenous aP2 after 24 hrs; assay type: functional, cell-based
Procedure, shortened: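 Immortalized mouse pre-adipocytes differentiated with dexamethasone, IBMX, rosiglitazone and insulin, then insulin alone. Cells incubated 24 h in DMEM with 2% FBS plus inhibitor, then moved to DMEM with 2% BSA and given ³H-stearate at 37 °C for 30 min. Lysate counted by scintillation; values normalized to protein and expressed as % of untreated.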

Mus musculus [1] = assay: Increase in insulin-stimulated AKT serine 473 phosphorylation in ob/ob mouse adipose tissue at 40 mg/kg/day, po relative to control; assay type: functional, organism-based
Procedure, shortened: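 Male ob/ob mice were dosed by oral gavage at 40 mg kg⁻¹ d⁻¹ or with vehicle. After 6 h food withdrawal and tribromoethanol anaesthesia, insulin (2 IU kg⁻¹) or PBS went into the portal vein. Adipose tissue was taken 3 min later, lysed and immunoblotted for IRβ pTyr1162/1163, AKT pSer473 and total proteins. Signals were quantified by densitometry.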

Mus musculus [2] = assay: Effect on triglyceride level in 5-week old apoE-/- C57BL/6J mouse fed on western diet and administered with 15 mg/kg/day, po drug at 12 week in 12-18 week late intervention study; assay type: functional
Procedure, shortened: (§1)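 Male Apoe−/− mice on western diet (21% fat, 0.21% cholesterol) from 4–5 weeks of age. Oral gavage for 6 weeks from age 5 or 12 weeks; vehicle 10% 1-methyl-2-pyrrolidone, 5% cremophor EL with ethanol in water. Blood taken after 6 h fast before and after treatment. Glucose by meter; insulin by ELISA; lipids and glycerol colorimetric.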

[3] = Reduction in total cholesterol ester content in mouse aP2-/-R macrophage cells (re-expression of aP2) at 25 uM relative to control; assay type: functional, cell-based
Mus musculus [4] = assay: Increase in whole body glucose disposal and glucose infusion rate in ob/ob mouse at 40 mg/kg/day, po after 4 weeks by hyperinsulinemic-euglycaemic clamp studies; assay type: functional, organism-based
Procedure, shortened: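 Clamps were run in ob/ob mice after 4 weeks of oral gavage at 40 mg kg⁻¹ d⁻¹ (vehicle n = 7, treated n = 9), with jugular catheters placed 4 days earlier. Insulin was infused at 12.5 mU kg⁻¹ min⁻¹, 25% glucose at variable rates held basal glycaemia, and ³H-glucose ran at 0.1 μCi min⁻¹. Clamp hepatic glucose production = whole-body uptake minus glucose infusion rate.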

Mus musculus [5] = assay: Decrease in Cd68 expression in ob/ob mouse adipose tissue at 40 mg/kg/day, po; assay type: functional, organism-based
Mus musculus [6] = assay: Increase in glucose uptake in gastrocnemius muscle in ob/ob mouse at 40 mg/kg/day, po after 4 weeks by hyperinsulinemic-euglycaemic clamp studies relative to control; assay type: functional, organism-based
Procedure, shortened: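 Ob/ob mice after 4 weeks of treatment, jugular catheterized 4 days earlier. Clamp with insulin at 12.5 mU kg⁻¹ min⁻¹, variable 25% glucose to hold basal glucose, and ³H-glucose at 0.1 μCi min⁻¹ with 2-¹⁴C-DG. Tissue uptake computed from the fitted plasma 2-¹⁴C-DG curve and tissue 2-¹⁴C-DG-6-phosphate content. n = 7 and 9.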

THP-1 [7] = assay: Increase in ABCA1 mRNA level in human THP1 cells at 25 uM relative to control; assay type: functional, cell-based
THP-1 [8] = assay: Reduction of TNF expression in human THP1 cells expressing aP2 relative to control; assay type: functional, cell-based
[9] = Reduction of IL6 expression mouse aP2-/-R macrophage cells (re-expression of aP2) relative to control; assay type: functional, cell-based
Procedure, shortened: (§2)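 Mouse aP2⁺/⁺ and aP2-reconstituted aP2⁻/⁻ macrophage lines were grown in RPMI with FBS or 5% LPDS, with inhibitor in DMSO or vehicle. Mcp-1, Il1β, Il6 and Tnf mRNA were measured by SYBR Green qRT-PCR (annealing at 58 °C, 50 cycles), normalized to 18s rRNA and then to untreated cells. Mean ± s.e.m.; at least triplicate.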

Macrophage = assay: Increase in cholesterol efflux in mouse aP2-/-R macrophage cells (re-expression of aP2) at 25 uM relative to control; assay type: functional, cell-based
Procedure, shortened: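 Macrophages loaded 24 h in RPMI with 5% LPDS, 1 μCi ml⁻¹ ³H-cholesterol and 50 μg ml⁻¹ acLDL, ± 25 μM inhibitor. Equilibrated 24 h in 0.2% fatty-acid-free BSA ± inhibitor, then 4 h ± APOA1 20 μg ml⁻¹. Efflux = medium ³H as % of total, per mg protein; mouse lines normalized to untreated aP2+/+.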

Mus musculus [10] = assay: Effect on body weight in 5-week old apoE-/- C57BL/6J mouse fed on western diet and 15 mg/kg/day, po drug simultaneously in 5-11 week early intervention study; assay type: functional
Mus musculus [11] = assay: Decrease in IL1-beta expression in ob/ob mouse adipose tissue at 40 mg/kg/day, po; assay type: functional, organism-based
THP-1 [12] = assay: Reduction of transformation of human THP1 cells to foam cells at 25 uM after 3 days relative to control; assay type: functional, cell-based
Procedure, shortened: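 PMA-differentiated THP-1 macrophages (100 nM, 24 h) were loaded with 50 μg ml⁻¹ acLDL for 24 h in 5% LPDS, then treated 3 days with 25 μM inhibitor or DMSO in 10% FBS. Cells were fixed in 10% formalin for 90 min and stained with Oil Red O for 3 h to view foam cells.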

Mus musculus [13] = assay: Increase in insulin-stimulated IRbeta tyrosine 1162/1163 phosphorylation in ob/ob mouse liver at 40 mg/kg/day, po relative to control; assay type: functional, organism-based
Procedure, shortened: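 Male ob/ob mice got 40 mg kg⁻¹ d⁻¹ by oral gavage or vehicle. After a 6 h fast under tribromoethanol anaesthesia, portal-vein insulin (2 IU kg⁻¹) or PBS was given. Liver was removed 3 min later, lysed and western-blotted for IRβ pTyr1162/1163 and AKT pSer473 against total IRβ and AKT, then quantified.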

THP-1 [14] = assay: Reduction of cholesterol ester accumulation in human THP1 cells at 25 uM after 4 days relative to control; assay type: functional; set-up: scale not given: the % may be the effect or the level left
Procedure, shortened: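 THP-1 monocytes were made into macrophages with 100 nM PMA for 24 h, then loaded for 24 h with 50 μg ml⁻¹ acLDL in 5% LPDS. They were then held 4 days in 10% FBS with 25 μM inhibitor or DMSO. After hexane/isopropanol extraction, cholesterol ester was taken as total minus free cholesterol, per cellular protein.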

Mus musculus [15] = assay: Effect on glucose level in 5-week old apoE-/- C57BL/6J mouse fed on western diet and administered with 15 mg/kg/day, po drug at 12 week in 12-18 week late intervention study; assay type: functional; procedure, shortened: as §1
[16] = Reduction of IL6 expression mouse aP2+/+ macrophage cells relative to control; assay type: functional, cell-based; procedure, shortened: as §2
Mus musculus [17] = assay: Inhibition of aP2 in 5-week old apoE -/- C57BL/6J mouse fed on western diet and 15 mg/kg/day, po drug simultaneously in early intervention study assessed as reduction of atherosclerotic lesion in en face aorta relative to control; assay type: functional; set-up: scale not given: the % may be the effect or the level left
Procedure, shortened: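 Male Apoe⁻/⁻ C57BL/6J mice were fed a western diet (21% fat, 0.21% cholesterol) from 4–5 weeks of age. They were gavaged for 6 weeks with 15 mg kg⁻¹ d⁻¹ in vehicle (10% 1-methyl-2-pyrrolidone, 5% cremophor EL with ethanol, in water), starting at 5 weeks (early) or 12 weeks (late). Perfusion-fixed, pinned-out aortas were stained with Sudan IV and lesion area was quantified.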

THP-1 [18] = assay: Reduction of IL1-beta expression in human THP1 cells expressing aP2 relative to control; assay type: functional, cell-based

CCc1c(-c2ccccc2)c(-c2ccccc2)nn1-c1ccccc1-c1cccc(OCC(=O)O)c1
Activity (Adipocyte): Active
Activity (Mus musculus [1]): Active
Activity (Mus musculus [2]): 410.7 mg/dL
Activity [3]: Active
Activity (Mus musculus [4]): Active
Activity (Mus musculus [5]): Active
Activity (Mus musculus [6]): Active
Activity (THP-1 [7]): Active
Activity (THP-1 [8]): Active
Activity [9]: Active
Activity (Macrophage): Active
Activity (Mus musculus [10]): 30.3 g
Activity (Mus musculus [11]): Active
Activity (THP-1 [12]): Active
Activity (Mus musculus [13]): Active
Activity (THP-1 [14]): 44%
Activity (Mus musculus [15]): 147.2 mg/dL
Activity [16]: Active
Activity (Mus musculus [17]): 52.6%
Activity (THP-1 [18]): Active
